Measured values as given in the EternaBench riboswitch data.

Test system: MS2 coat protein
Assay: apparent Kd, MS2 coat protein; higher = weaker binding; RNA-MaP array
How it was run: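 Apparent Kd was taken as the median of binding curves fitted cluster by cluster. The designed RNAs were made by transcription of sequenced DNA templates on an Illumina sequencing chip and exposed to fluorescently labeled MS2 coat protein (1.5 nM to 3 μM) at room temperature, with or without input ligand, for 0.8–1.5 h at the lowest and 10–20 min at the highest concentrations. Any design measured on fewer than 10 clusters was left out.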

[1] = designed as: ON switch for flavin mononucleotide, no ligand
[2] = ligand present: flavin mononucleotide, designed as: ON switch for flavin mononucleotide
[3] = designed as: OFF switch for flavin mononucleotide, no ligand
[4] = ligand present: flavin mononucleotide, designed as: OFF switch for flavin mononucleotide

Sequence	apparent Kd [1] [nM]	apparent Kd [2] [nM]	apparent Kd [3] [nM]	apparent Kd [4] [nM]	other results
AAACAAAUGCAAGGAUAUCAUAAUACAAACAGGAGAGAAGGUGCAGAGCACAUGAGGAUCACCCAUGUCCUAGGAUAUUCCUAA	121	80.4			
AAACACAACCAGAAGGCCAAAACAUGAGGAUCACCCAUGUAGAUAAGAAGAGUAAGCACUGUCAUGGAGGAUAUGGGUCAAAAC	20.8	7.12			
AAACAUACGUGAGGAUAUCCCGUUUGAGAGGCUAGUAUCAUCGAAACAUGAGGAUCACCCAUGUCGGAGAAGGCACUACAGGAG	6.63	6.6			
AAACGACAUGAGGAUCACCCAUGUACCUUUUACCUAGGAUAUCAGGUGCAUCAUACGUGCUGAGAAGGAGGCUCGC	64.1	59.7			
AAACUUACAGGAUAUACAUGAGGAUCACCCAUGUAAACGAAACACCAGGUGAUAGUGGGUAGAAGGGAAUAAAC			22.7	18.5	
AAAUAUAAUCAGAAGGGUUGCUAAACAUGAGGAUCACCCAUGUGAUAACGAUACGAGUAAAUCGAACAGGAUAUGAUGCAGGUU	16.5	12			
AACAUUAGAGGAUAUAUCAUCUUUCACAUGAGGAUCACCCAUGUUCCUCAGUGUUAGUGUAUAGAAGGCUAAGACA			279	26.9	
AAGGAGUUAGGAUAUCCGUGCGUUGACAUGAGGAUCACCCAUGUGUUGAUAAACCUACUAGGAGAAGGAACGAUAC			20.7	15.2	
AAGGGUCAACAGAAGGUUGUCGAACAUUGCGCCAAAGGAUAUGUCUACCGUUUAAGCGUUCGUCACAUGAGGAUCACCCAUGUU	26.8	18.3			
AAGUAGGAAGGAUAUACAUGAGGAUCACCCAUGUAAGGCAUUUGGCUAUAAUCGUUAAGUAGAAGGUCCUGCCG			8.6	8.2	
AAGUUGAGCACAAAGGAUAUUUGUAAACAAACAUGAGGAUCACCCAUGUGAACAAUAGUACAUACAAAGAAGGUUGAGAUACAUGU	54.2	25.9			
AAUUGAAUGGUAAGGAUAUAGGGUCGCGCCGAACGCUAGAAGGUACAUGAGGAUCACCCAUGUUGUGCGUCUUC			16.9	17.7	
AAUUGGUGACUAGGAUAUUAGGGAUGGCCGUACUAAGAAGGAGUCGUGCUAACAUGAGGAUCACCCAUGUAUUGGAAGCCUUAA			15.5	13.4	
ACAAGAGUAAAACAUACAUGAGGAUCACCCAUGUUAUCAACAAAGGAUAUCGUUGUGGUAGGGAACGAGAAGGUUGCAAAAUCA	15.4	11.7			
ACAUGAGGAUCACCCAUGUACAUUUAUACUGGGAGACUAUCGUAGGAUAUAUGAACAAGCAUUCUAUAGAAGGACGAAAAGAUC			59.4	40.4	
ACGAAAUCUUAAACUUACGCACAUGAGGAUCACCCAUGUCACUAGGAUAUUAAAACAAAACAAUGUAAGAAGGAGUGAGAAAAG	13.6	11.8			
ACGCACAUGAGGAUCACCCAUGUGAACCUACGAGGACCGGUACGGCCGCCACUCGCUGUUCCUACCGGCUUAAUUGUCACUGGGU					apparent Kd (designed as: ON switch for tryptophan, no ligand): 36.5 nM; apparent Kd (ligand present: tryptophan, designed as: ON switch for tryptophan): 35 nM
ACGGGACAUGAGGAUCACCCAUGUUAGGAUAUACGAACUUCGCCGAACGUGACCAAUUGUAGAAGGAACUUGGU			17.2	14	
ACGGUAGUACAUGAGGAUCACCCAUGUGGUUUUCUAAGAGGAUAGGAUAUACGUCCAAGCGGCAGGUAGAAGGAUCGAGUUUGC			41.7	34	
ACUACAUGCGAAUACAUGAGGAUCACCCAUGUCCAUAAGACCUAGGAUAUCCAGUAACCCUGCAAGGAGAAGGAGGAGAGCACU	25.4	19.6			
AGAAAUACAUGAGGAUCACCCAUGUGCAUCCUGACUAGUUGACAGGAUAUCAGUCUUACCUGGGCUGAGAAGGGUCCGCGUAGC			19.8		
AGAACUUUGGUGGAUACCAGCUUCUGGCCAUCCUUCAAAUACAUGAGGAUCACCCAUGUUAGCCCUUGGCAGCCAACAUAGACUG					apparent Kd (designed as: OFF switch for theophylline, no ligand): 22.4 nM; apparent Kd (ligand present: theophylline, designed as: OFF switch for theophylline): 222 nM
AGACCCUAGCAGAAGGCCCGCGACAUCCAAGAGGGAGGAUAUGCCACUAGAGCAAGCUUUGCACAUGAGGAUCACCCAUGUCCU	132	56.6			
AGCGCCUUAUCAGGAUAUAUGCGCAUGAAGUAGGUACACAUGAGGAUCACCCAUGUCCGGGGAACAUAGAAGGGAUAGAAGUAG	86.9	48.7			
AGCUCACAUGAGGAUCACCCAUGUCAAUUGUCAUCCUAUUGUAGAAGGCCGACACUGAUAUUAACGGAGGAUAUACGAGACAAU	15.2	7.85			
AGUGGUGCAACUGAUACCAGAUUUAUACGAGACAUGAGGAUCACCCAUGUCGAAAGACAAAUCCCUUGGCAGCAGACACGAUCCC					apparent Kd (designed as: ON switch for theophylline, no ligand): 9.42 nM; apparent Kd (ligand present: theophylline, designed as: ON switch for theophylline): 8.85 nM
